Measurements: paper PMC9065027 (RSC Advances, 2019)

Experiments:
LdNH = assay: NMR Saturation Transfer Difference; assay type: binding, Leishmania donovani; conditions: 100 μM LdNH, 2 mM compound, 2 s saturation time
Summary of the method: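 STD spectra acquired in alternating scans, on-resonance at −1 ppm and off-resonance at 20 ppm. DPFGSE water suppression, 2 s saturation time, 1024 scans.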

[1] = system: amastigote parasite Leishmania amazonensis; conditions: cited from earlier work
HSV-1 = conditions: cited from earlier work
HSV-2 = conditions: cited from earlier work

STD signals in presence of LdNH (LdNH) | Compound | leishmanicidal activity IC50 [1] [µg/mL] | IC50 ([1]; read-out: leishmanicidal activity IC50, value in brackets) [µM] | anti-viral activity EC50 (HSV-1) [µg/mL] | anti-viral activity EC50 (HSV-2) [µg/mL]
only weak resonances | C[C@@H]1O[C@@H](Oc2c(-c3ccc(O)cc3)oc3cc(O)cc(O)c3c2=O)[C@H](O)[C@H](O)[C@H]1O [compound 1, kaempferol 3-O-α-L-rhamnopyranoside] | 70 | 162 |  | 
much more intense | C[C@@H]1O[C@@H](Oc2c(-c3ccc(O)cc3)oc3cc(O)cc(O)c3c2=O)[C@H](O[C@@H]2OC[C@@H](O)[C@H](O)[C@H]2O)[C@H](O)[C@H]1O [compound 2, kaempferol 3-O-β-D-xylopyranosyl-(1→2)-α-L-rhamnopyranoside] |  |  | 7.4 | 9.0
